In PMC12130796 (Clinical Cancer Research, 2025):
Read-outs that look alike come from different tables or passages of the source.

Key:
patients with AOGCT = settings: case report, one patient with AOGCT, cited from earlier work
E-cadherin, vimentin = assay: EMT immunofluorescence assay in tumor biopsies, log10; format: in vivo, human; settings: single-agent paclitaxel, C1D2 biopsies
[1] = Plasma pharmacokinetics of paclitaxel and metabolites; format: in vivo, human
[2] = test system: serine 10-phosphorylated histone H3 (pHH3); assay: pHH3 quantitative immunofluorescence; format: in vivo, human; settings: C1D2 biopsies (after paclitaxel alone) relative to baseline, P = 0.0031
Outline: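 Adult patients with solid tumours received IV test taxane on days 1, 8 and 15 of 28-day cycles, with oral kinase inhibitor started C1D3 during dose expansion. 18-gauge core biopsies were taken at baseline, C1D2 and C1D28, snap-frozen, thawed in neutral buffered formalin, paraffin-embedded and cut at 5 micron for quantitative IFA. Per-patient means were compared by unpaired t test assuming unequal variances.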

[3] = test system: patients with relapsed ovarian sex cord–stromal tumors; settings: weekly paclitaxel monotherapy, phase 2 arm, 32 patients (84% AOGCT); cited from earlier work
[4] = cited from earlier work
OATP1B2 = settings: via inhibition of OATP1B2 in dorsal root ganglia cells; cited from earlier work
AOGCT KGN cells = settings: read-out: EC50, inhibition of proliferation; KGN cells in vitro; cited from earlier work
CYP2C8 = settings: cited from earlier work
[5] = Plasma pharmacokinetics of nilotinib in the combination; format: in vivo; settings: human, oral, Mean nilotinib AUC(0–24hours)

Cc1ccc(NC(=O)c2ccc(CN3CCN(C)CC3)cc2)cc1Nc1nccc(-c2cccnc2)n1 [Imatinib]
Duration of stable disease (patients with AOGCT; ref 36): over 16 months
Duration of stable disease (patients with AOGCT; ref 37): 12 months

CC(=O)O[C@H]1C(=O)[C@@]2(C)[C@H]([C@H](OC(=O)c3ccccc3)[C@]3(O)C[C@H](OC(=O)[C@H](O)[C@@H](NC(=O)c4ccccc4)c4ccccc4)C(C)=C1C3(C)C)[C@]1(OC(C)=O)CO[C@@H]1C[C@@H]2O [paclitaxel]
Change in tumor EMT phenotype (E-cadherin, vimentin): no obvious biologically relevant changes in EMT phenotype
Dose proportionality of plasma concentrations ([1]; across the two doses tested (60 and 80 mg/m^2)): dose-proportional
Change in mitotic arrest marker pHH3 [2]: significant increase
Progression-free survival [3]: 14.7 months

Cc1cn(-c2cc(NC(=O)c3ccc(C)c(Nc4nccc(-c5cccnc5)n4)c3)cc(C(F)(F)F)c2)cn1 [nilotinib]
Published mean AUC(0–24hours) ([4]; nilotinib monotherapy): 3,848 ± 1,116 μmol/L × minutes
Cmax ([4]; read-out: Clinical Cmax, 300 mg twice-daily dosing): ~2000 nM
Effect on paclitaxel-induced peripheral neuropathy (OATP1B2): attenuates paclitaxel-induced peripheral neuropathy
Effect of nilotinib coadministration on plasma paclitaxel exposures ([1]; day 8 vs day 1, DL2 vs DL3): does not modulate plasma paclitaxel exposures
EC50 (AOGCT KGN cells): 13.1 µM
Effect on CYP2C8-mediated 6α-hydroxypaclitaxel formation (CYP2C8): inhibits
AUC(0-t) ([5]; day 8, DL2 (300 mg nilotinib twice daily, 80 mg/m^2 paclitaxel)): 51.2 µM·h
AUC(0-t) ([5]; day 8, DL3 (400 mg nilotinib twice daily, 80 mg/m^2 paclitaxel)): 90.4 µM·h
